# Data: ChEMBL document CHEMBL1151773, “Synthesis and biological evaluation of amide derivatives of (5,6-dimethoxy-2,3-dihydro-1H-inden-1-yl)acetic acid as anti-inflammatory agents with reduced gastrointestinal ulcerogenecity” (Eur J Med Chem, 2008)
# Key:
# Rattus norvegicus [1] = organism: Rattus norvegicus; assay: animal or person; settings: Wistar, po, read-out: INH
# Rattus norvegicus [2] = assay: Antipyretic activity in Wistar rat assessed as change in LPS-induced rectal temperature at 10 mg/kg, po administered 30 mins before LPS challenge after 6 hrs; format: functional
# Method in brief: (§1)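 Adult female Wistar rats, 170±20 g, fasted 24 h, dosed orally at 09:00; 30 min later E. coli 0111:B4 phenol-extracted LPS in apyrogenic saline given i.p. Rectal temperature by telethermometer probe just before and 1–7 h hourly after LPS; temperature index calculated from these readings. n = 6.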
# Rattus norvegicus [3] = assay: Antipyretic activity in Wistar rat assessed as change in LPS-induced rectal temperature at 10 mg/kg, po administered 30 mins before LPS challenge after 4 hrs; format: functional
# Method in brief: as §1
# Mus musculus = assay: Analgesic activity in Swiss albino mouse assessed as inhibition of acetic acid-induced writhing at 10 mg/kg, po administered 60 mins before acetic acid challenge after 5 to 15 mins relative to control; format: functional
# Method in brief: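 Female Swiss albino mice, 20±5 g, fasted overnight with free water access, dosed orally; 1 h later injected i.p. with 1% v/v acetic acid at 0.1 ml/10 g. Writhes (full hind-limb extension) counted for 15 min, starting 5 min after injection; only animals giving 20 or more writhes used. % inhibition = 100(1−Wt/Wc) vs control group mean; six animals per group.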
# Rattus norvegicus [4] = assay: Antiarthritic activity in Albino rat assessed as inhibition of Freund's complete adjuvant-induced paw volume at 10 mg/kg, po administered for 14 days daily once starting a day before adjuvant challenge measured on day 3; format: functional
# Method in brief: (§2)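 Female albino rats, 160±10 g, six per group, dosed orally once daily for 14 days starting the day before 0.1 ml Freund's complete adjuvant into the right hind paw subplantar surface. Both hind paw volumes, measured up to a mark at the lateral malleolus, taken before and daily after adjuvant.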
# Rattus norvegicus [5] = assay: Antipyretic activity in Wistar rat assessed as change in LPS-induced rectal temperature at 10 mg/kg, po administered 30 mins before LPS challenge after 5 hrs; format: functional
# Method in brief: as §1
# Rattus norvegicus [6] = assay: Antiinflammatory activity in Wistar rat assessed as inhibition of carrageenan-induced hind paw edema volume at 10 mg/kg, po administered 60 mins before carrageenan challenge after 3 hrs relative to control; format: functional
# Method in brief: (§3)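 Female Wistar rats (170± 20 g), fasted overnight, n=6 per group; dosed orally, then 0.1 ml of 1% carrageenan injected subplantar into right hind paw 1 h later.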
# Rattus norvegicus [7] = assay: Antipyretic activity in Wistar rat assessed as change in LPS-induced rectal temperature at 10 mg/kg, po administered 30 mins before LPS challenge after 3 hrs; format: functional
# Method in brief: as §1
# Rattus norvegicus [8] = assay: Antiarthritic activity in Freund's complete adjuvant challenged Albino rat model assessed as change in body weight at 10 mg/kg, po administered for 14 days daily once starting a day before adjuvant challenge; format: functional; settings: 336 h, read-out: INH
# Rattus norvegicus [9] = assay: Antiinflammatory activity in Wistar rat assessed as inhibition of carrageenan-induced hind paw edema volume at 10 mg/kg, po administered 60 mins before carrageenan challenge after 24 hrs relative to control; format: functional
# Rattus norvegicus [10] = assay: Gastrointestinal toxicity in Wistar rat assessed as ulcer index at 30 mg/kg, po after 6 hrs; format: organism-based; parameters: dose 30 mg/kg, route oral; settings: in vivo
# Method in brief: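 Female Wistar rats, 175±25 g, fasted 24 h, dosed orally once; sacrificed 6 h later by cervical dislocation. Stomach opened along greater curvature, saline-washed, mucosa inspected with a hand lens. Lesions graded I (edema/hyperemia/petechiae), II (hemorrhagic lesions with small erosions), III (deep ulcers); UI = nI + 2nII + 3nIII. Mean ± SEM, n = 6.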
# Rattus norvegicus [11] = assay: Antipyretic activity in Wistar rat assessed as change in LPS-induced rectal temperature at 10 mg/kg, po administered 30 mins before LPS challenge after 7 hrs; format: functional
# Method in brief: as §1
# Rattus norvegicus [12] = assay: Antipyretic activity in Wistar rat assessed as change in LPS-induced rectal temperature at 10 mg/kg, po administered 30 mins before LPS challenge after 1 hr; format: functional
# Method in brief: as §1
# Rattus norvegicus [13] = assay: Gastrointestinal toxicity in Wistar rat assessed as ulcer index at 1 mg/kg, po after 14 days; format: organism-based; parameters: route oral; settings: in vivo, 336 h
# Method in brief: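 Gastric mucosa examined for ulceration at post-mortem of female albino rats sacrificed at the end of the 14-day once-daily oral dosing in the Freund's adjuvant arthritis study; ulcer index scored per animal. Mean ± SEM, n = 6.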
# Rattus norvegicus [14] = assay: Antiarthritic activity in Albino rat assessed as inhibition of Freund's complete adjuvant-induced paw volume at 10 mg/kg, po administered for 14 days daily once starting a day before adjuvant challenge measured on day 8; format: functional
# Method in brief: as §2
# Rattus norvegicus [15] = assay: Antiinflammatory activity in Wistar rat assessed as inhibition of carrageenan-induced hind paw edema volume at 10 mg/kg, po administered 60 mins before carrageenan challenge after 6 hrs relative to control; format: functional
# Rattus norvegicus [16] = assay: Antiinflammatory activity in Wistar rat assessed as inhibition of carrageenan-induced hind paw edema volume at 10 mg/kg, po administered 60 mins before carrageenan challenge after 1 hr relative to control; format: functional
# Method in brief: as §3
# Rattus norvegicus [17] = assay: Antiarthritic activity in Albino rat assessed as inhibition of Freund's complete adjuvant-induced paw volume at 10 mg/kg, po administered for 14 days daily once starting a day before adjuvant challenge measured on day 13; format: functional
# Method in brief: as §2
# Rattus norvegicus [18] = assay: Antipyretic activity in Wistar rat assessed as change in LPS-induced rectal temperature at 10 mg/kg, po administered 30 mins before LPS challenge after 2 hrs; format: functional
# Method in brief: as §1
# Rattus norvegicus [19] = assay: Antiinflammatory activity in Wistar rat assessed as inhibition of carrageenan-induced hind paw edema volume at 10 mg/kg, po administered 60 mins before carrageenan challenge after 4 hrs relative to control; format: functional
# Method in brief: as §3
smiles,measurement,setting,value
COc1ccc2c(c1)c(CC(=O)O)c(C)n2C(=O)c1ccc(Cl)cc1 [INDOMETHACIN],inhibition in vivo at 10 mg/kg,Rattus norvegicus [1],58%
same,Activity,Rattus norvegicus [2],0.35 °C
same,Activity,Rattus norvegicus [3],0.22 °C
same,inhibition in vivo at 10 mg/kg,Mus musculus,51.5%
same,inhibition in vivo at 10 mg/kg,Rattus norvegicus [4],37.5%
same,Activity,Rattus norvegicus [5],0.3 °C
same,inhibition in vivo at 10 mg/kg,Rattus norvegicus [6],65.2%
same,Activity,Rattus norvegicus [7],-0.11 °C
same,inhibition in vivo at 10 mg/kg,Rattus norvegicus [8],5.68 g
same,inhibition in vivo at 10 mg/kg,Rattus norvegicus [9],13.3%
same,UI,Rattus norvegicus [10],31.37
same,Activity,Rattus norvegicus [11],0.55 °C
same,Activity,Rattus norvegicus [12],-0.39 °C
same,UI,Rattus norvegicus [13],72
same,inhibition in vivo at 10 mg/kg,Rattus norvegicus [14],43.9%
same,inhibition in vivo at 10 mg/kg,Rattus norvegicus [15],48.1%
same,inhibition in vivo at 10 mg/kg,Rattus norvegicus [16],50%
same,inhibition in vivo at 10 mg/kg,Rattus norvegicus [17],46.5%
same,Activity,Rattus norvegicus [18],-1.03 °C
same,inhibition in vivo at 10 mg/kg,Rattus norvegicus [19],57.8%
